From publication PMC4857835 (Investigative Ophthalmology & Visual Science, 2016) come the findings set out here.

Data set [1] deals with human PKal (plasma kallikrein) (Homo sapiens, UniProt P03952). The data set is described as follows: PKal protease activity assay, fluorogenic substrate H-D-Pro-Phe-Arg-AFC. It counts as biochemical. The essentials:
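Purified human plasma kallikrein with fluorogenic H-D-Pro-Phe-Arg-AFC at its Km concentration, plus test compound. Fluorescence is followed over 5 min and the linear rate per min is taken. IC50 is the concentration giving 50% inhibition of uninhibited activity (100%). Fold selectivity is each related protease's IC50 relative to the human PKal IC50.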

Data set [2] in a line: In vivo pharmacokinetics following subcutaneous dosing. Also noted: species or system male SD rats. The settings on record: male, SD, rat, plasma, sc, 10 mg/kg.
Data set [3] deals with VEGF-induced retinal thickening. The data set is described as follows: VEGF-induced retinal thickening in mice. It counts as in vivo, WT mice (C57Bl/6). The conditions noted are these: 1.60 mg/kg/d s.c. osmotic pump, VEGF 100 ng/eye.
For data set [4] the test system is unchanged. The data set is described as follows: VEGF-induced retinal thickening in rats. In kind it is in vivo, Sprague-Dawley rats. The conditions noted are these: 0.58 mg/kg/d s.c. osmotic pump, VEGF 10 ng/eye, 48 hours, P < 0.001. The essentials: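 Male Sprague-Dawley rats (10 weeks) got test compound 0.58 mg/kg/d or vehicle (10% PEG400 in PBS) by s.c. osmotic pump, started 1 day before 5 µL intravitreal VEGF 10 ng/eye or PBS. SD-OCT (2.5×2.5 mm volume centred on the optic nerve head) gave RPE-to-RNFL thickness 800 µm from centre at baseline, 24 and 48 h. Change from baseline was compared with vehicle-treated rats.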

Data set [5] addresses mouse PKal (plasma kallikrein) (Mus musculus, UniProt P26262). Description: PKal protease activity assay, fluorogenic substrate H-D-Pro-Phe-Arg-AFC. It counts as biochemical. A digest of the protocol:
(§1)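 Purified mouse or rat plasma kallikrein with fluorogenic H-D-Pro-Phe-Arg-AFC at substrate Km, with test compound present. Liberated fluorescence is monitored over 5 min and the linear rate per min is calculated. IC50 is the inhibitor concentration giving 50% inhibition of uninhibited enzyme activity (100%).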

In a further data set the target is plasmin (Homo sapiens, UniProt P00747). Description: Trypsin-like protease enzyme activity assay. It counts as biochemical. A digest of the protocol: (§2)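 Each human protease (plasmin, thrombin, trypsin, KLK1, factor XIa) is run with a suitable fluorogenic substrate. Km comes from a standard Michaelis-Menten transformation, and assays run at substrate Km. Fluorescence is read over 5 min and the linear rate per min is expressed as % activity. IC50 is 50% inhibition of uninhibited activity, and fold selectivity is relative to the human PKal IC50.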
Chain of plasmin (P00747 581-810 limits assumed): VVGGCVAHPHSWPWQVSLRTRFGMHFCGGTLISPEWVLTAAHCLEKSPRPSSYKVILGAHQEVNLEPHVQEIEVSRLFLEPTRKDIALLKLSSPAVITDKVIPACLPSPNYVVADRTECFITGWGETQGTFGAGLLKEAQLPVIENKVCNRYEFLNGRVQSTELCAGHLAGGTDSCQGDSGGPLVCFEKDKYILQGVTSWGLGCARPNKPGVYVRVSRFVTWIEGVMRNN
Chain of plasmin (P00747 97-580 partner limits assumed): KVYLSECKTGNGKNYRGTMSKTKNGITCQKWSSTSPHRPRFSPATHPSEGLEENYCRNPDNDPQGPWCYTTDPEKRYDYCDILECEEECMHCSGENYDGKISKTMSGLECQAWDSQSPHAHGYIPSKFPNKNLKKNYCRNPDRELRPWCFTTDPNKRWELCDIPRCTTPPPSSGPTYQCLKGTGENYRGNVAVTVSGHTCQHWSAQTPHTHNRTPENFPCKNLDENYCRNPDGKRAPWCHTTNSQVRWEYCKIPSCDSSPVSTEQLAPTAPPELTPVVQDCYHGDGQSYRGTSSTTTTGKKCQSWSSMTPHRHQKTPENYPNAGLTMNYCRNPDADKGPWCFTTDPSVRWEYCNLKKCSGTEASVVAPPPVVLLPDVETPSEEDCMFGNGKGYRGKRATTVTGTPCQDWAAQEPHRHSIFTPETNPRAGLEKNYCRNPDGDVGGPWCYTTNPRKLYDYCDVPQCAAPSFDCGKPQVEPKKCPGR

The target in another data set is trypsin. The data set is described as follows: Trypsin-like protease enzyme activity assay. It counts as biochemical, human. A digest of the protocol: as §2
The target in a further data set is thrombin (Homo sapiens, UniProt P00734). The data set is described as follows: Trypsin-like protease enzyme activity assay. It counts as biochemical. The essentials:
as §2

For another data set, the target named is factor XIa (Homo sapiens, UniProt P03951). Description: Trypsin-like protease enzyme activity assay. It counts as biochemical. The essentials:
as §2

For data set [6], the target named is rat PKal (plasma kallikrein) (Rattus norvegicus, UniProt P14272). The data set is described as follows: PKal protease activity assay, fluorogenic substrate H-D-Pro-Phe-Arg-AFC. In kind it is biochemical. A digest of the protocol:
as §1

Another data set concerns the target KLK1 tissue kallikrein (Homo sapiens, UniProt P06870). Description: Trypsin-like protease enzyme activity assay. It counts as biochemical. The essentials: as §2

Chain of human PKal (plasma kallikrein) (P03952 391-638 limits assumed): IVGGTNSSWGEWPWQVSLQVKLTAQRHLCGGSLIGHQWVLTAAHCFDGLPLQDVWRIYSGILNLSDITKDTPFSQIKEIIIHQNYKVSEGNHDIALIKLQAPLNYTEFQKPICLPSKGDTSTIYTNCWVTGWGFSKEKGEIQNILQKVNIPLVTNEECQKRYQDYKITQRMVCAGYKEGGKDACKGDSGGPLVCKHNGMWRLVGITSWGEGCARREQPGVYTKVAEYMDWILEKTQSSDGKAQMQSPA
Chain of human PKal (plasma kallikrein) (P03952 20-390 partner limits assumed): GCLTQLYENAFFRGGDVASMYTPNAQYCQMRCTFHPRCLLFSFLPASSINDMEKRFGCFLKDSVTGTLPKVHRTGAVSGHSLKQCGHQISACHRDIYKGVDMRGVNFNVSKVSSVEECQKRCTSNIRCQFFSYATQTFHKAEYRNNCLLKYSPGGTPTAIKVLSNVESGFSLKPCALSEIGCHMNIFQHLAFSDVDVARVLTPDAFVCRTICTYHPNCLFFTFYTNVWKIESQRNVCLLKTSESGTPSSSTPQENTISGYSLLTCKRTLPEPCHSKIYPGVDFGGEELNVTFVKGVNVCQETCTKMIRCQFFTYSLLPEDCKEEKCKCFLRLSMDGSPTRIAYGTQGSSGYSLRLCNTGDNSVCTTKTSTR
Chain of factor XIa (P03951 388-625 limits assumed): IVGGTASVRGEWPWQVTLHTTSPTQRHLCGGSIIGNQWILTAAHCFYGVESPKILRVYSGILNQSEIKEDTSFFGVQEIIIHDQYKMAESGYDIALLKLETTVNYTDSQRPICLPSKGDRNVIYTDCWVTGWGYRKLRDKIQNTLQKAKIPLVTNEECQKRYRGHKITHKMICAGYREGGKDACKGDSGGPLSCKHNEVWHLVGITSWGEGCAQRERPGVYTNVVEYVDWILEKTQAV
Chain of factor XIa (P03951 19-387 partner limits assumed): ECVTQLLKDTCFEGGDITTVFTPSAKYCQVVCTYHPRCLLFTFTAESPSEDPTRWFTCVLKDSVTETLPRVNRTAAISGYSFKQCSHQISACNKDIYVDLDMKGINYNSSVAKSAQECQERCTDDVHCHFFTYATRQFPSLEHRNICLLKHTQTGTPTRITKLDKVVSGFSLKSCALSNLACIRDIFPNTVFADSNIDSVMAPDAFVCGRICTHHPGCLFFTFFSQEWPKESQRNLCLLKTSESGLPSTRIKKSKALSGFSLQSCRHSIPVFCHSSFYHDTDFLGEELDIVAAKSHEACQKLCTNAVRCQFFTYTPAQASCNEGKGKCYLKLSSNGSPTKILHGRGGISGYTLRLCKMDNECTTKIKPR
Chain of KLK1 tissue kallikrein (P06870 25-262): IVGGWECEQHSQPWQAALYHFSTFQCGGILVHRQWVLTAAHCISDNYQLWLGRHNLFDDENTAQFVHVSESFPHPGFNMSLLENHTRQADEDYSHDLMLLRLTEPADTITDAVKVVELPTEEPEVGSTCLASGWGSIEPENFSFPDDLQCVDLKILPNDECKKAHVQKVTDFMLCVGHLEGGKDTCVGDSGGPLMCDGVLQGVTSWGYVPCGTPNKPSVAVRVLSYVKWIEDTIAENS
Chain of mouse PKal (plasma kallikrein) (P26262 391-638 limits assumed): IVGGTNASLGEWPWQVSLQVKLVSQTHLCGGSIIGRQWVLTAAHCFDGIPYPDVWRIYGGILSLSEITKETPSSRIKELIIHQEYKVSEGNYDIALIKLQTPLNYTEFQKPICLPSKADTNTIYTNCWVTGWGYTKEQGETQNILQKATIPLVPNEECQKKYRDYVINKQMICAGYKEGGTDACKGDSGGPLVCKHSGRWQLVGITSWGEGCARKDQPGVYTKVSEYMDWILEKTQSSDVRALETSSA
Chain of mouse PKal (plasma kallikrein) (P26262 20-390 partner limits assumed): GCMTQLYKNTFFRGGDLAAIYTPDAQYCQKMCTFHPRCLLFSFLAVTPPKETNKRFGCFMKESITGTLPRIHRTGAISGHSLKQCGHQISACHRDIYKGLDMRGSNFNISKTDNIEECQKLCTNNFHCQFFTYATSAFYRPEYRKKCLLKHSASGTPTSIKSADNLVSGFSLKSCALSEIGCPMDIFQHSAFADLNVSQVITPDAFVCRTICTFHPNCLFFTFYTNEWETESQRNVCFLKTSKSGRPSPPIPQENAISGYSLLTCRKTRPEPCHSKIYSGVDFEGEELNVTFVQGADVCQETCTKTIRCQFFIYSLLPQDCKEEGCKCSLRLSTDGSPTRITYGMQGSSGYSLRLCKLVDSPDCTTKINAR
Chain of rat PKal (plasma kallikrein) (P14272 391-638 limits assumed): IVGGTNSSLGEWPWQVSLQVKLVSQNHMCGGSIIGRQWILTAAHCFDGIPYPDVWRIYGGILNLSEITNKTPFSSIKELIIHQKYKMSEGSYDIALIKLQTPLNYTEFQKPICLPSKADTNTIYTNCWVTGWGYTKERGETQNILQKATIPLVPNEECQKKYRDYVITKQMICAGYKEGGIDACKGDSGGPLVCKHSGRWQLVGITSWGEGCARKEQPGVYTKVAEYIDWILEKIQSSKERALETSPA
Chain of rat PKal (plasma kallikrein) (P14272 20-390 partner limits assumed): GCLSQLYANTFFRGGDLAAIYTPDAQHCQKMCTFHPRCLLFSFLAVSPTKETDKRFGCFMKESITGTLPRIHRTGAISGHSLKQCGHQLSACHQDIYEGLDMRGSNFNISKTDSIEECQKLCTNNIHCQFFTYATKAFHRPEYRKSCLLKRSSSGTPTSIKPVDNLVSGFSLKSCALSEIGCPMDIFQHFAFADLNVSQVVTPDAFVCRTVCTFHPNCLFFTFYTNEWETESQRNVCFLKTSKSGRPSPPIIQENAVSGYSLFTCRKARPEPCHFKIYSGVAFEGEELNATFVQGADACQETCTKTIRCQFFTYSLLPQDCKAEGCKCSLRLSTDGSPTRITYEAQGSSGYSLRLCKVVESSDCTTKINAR

One may read the IC50 as the point on the concentration scale where inhibition reaches its midpoint. One may read the Cmax as the highest concentration seen after dosing. For orientation: Tmax means the time at which the peak concentration occurs. By half-life is commonly meant the time in which the quantity being followed falls by half. `CCOc1ccc(C[C@@H](N)C(=O)N[C@@H](Cc2ccccc2)C(=O)NC2CCN(C(=N)N)CC2)cc1.O=C(O)C(F)(F)F.O=C(O)C(F)(F)F` [VA999272, (R)-2-amino-N-[(S)-1-(1-carbamimidoyl-piperidin-4-ylcarbamoyl)-2-phenyl-ethyl]-3-(4-ethoxy-phenyl)-propionamide ditrifluoroacetate]: the IC50 in data set [1] was 0.00398 ± 0.00361 µM; in [5], 0.00118 ± 0.00025 µM; on plasmin it was 23.1 µM; on trypsin (read-out: Mean IC50 Trypsin, substrate at Km), 38.9 µM; against thrombin it was 9.1 µM; on factor XIa, greater than 10 µM. In addition, the IC50 was found to be 0.00654 ± 0.00076 µM in [6] and 33.5 µM against KLK1 tissue kallikrein. The “Fold selectivity to human PKal” value in data set [1] (PKal itself (reference)) is reported as 1; on plasmin (plasmin IC50 vs human PKal IC50), 5821; with trypsin (trypsin IC50 vs human PKal IC50), 9772; on thrombin (thrombin IC50 vs human PKal IC50), 2291; on factor XIa (factor XIa IC50 vs human PKal IC50), greater than 2513; on KLK1 tissue kallikrein (KLK1 IC50 vs human PKal IC50), 8414. In addition, in data set [1] (vs KLK1, factor XIIa, factor XIa, thrombin, plasmin, trypsin), the “selectivity to PKal over closely related trypsin-like serine proteases” value is given as greater than 1000 fold. The concentration in [2] peaked (Cmax) at 0.974 µg/mL. Also, in data set [2], the Tmax is 1.5 h. Further, the half-life in data set [2] was determined as 3.55 h. In addition, the “reduction of VEGF effect on retinal thickness vs vehicle-treated” value in data set [3] (24 hours, P = 0.039) is given as 36%; in [3] (48 hours, P < 0.001), 57%. Moreover, in data set [4], the “reduction of VEGF-induced retinal thickening vs vehicle-treated” value is given as 53%.
